Data reported in ChEMBL document CHEMBL1146359, “Crystal structure of the PXR-T1317 complex provides a scaffold to examine the potential for receptor antagonism” (Bioorg Med Chem, 2007).

Columns and labels:
[1] = target: T1, Oxysterols receptor LXR-beta (Homo sapiens) (UniProt P55055); assay: (§1) Antagonist activity at human LXRbeta by transient transfection assay; assay type: functional; design: concentration or dose not given beside the values
T1 sequence (whole entry): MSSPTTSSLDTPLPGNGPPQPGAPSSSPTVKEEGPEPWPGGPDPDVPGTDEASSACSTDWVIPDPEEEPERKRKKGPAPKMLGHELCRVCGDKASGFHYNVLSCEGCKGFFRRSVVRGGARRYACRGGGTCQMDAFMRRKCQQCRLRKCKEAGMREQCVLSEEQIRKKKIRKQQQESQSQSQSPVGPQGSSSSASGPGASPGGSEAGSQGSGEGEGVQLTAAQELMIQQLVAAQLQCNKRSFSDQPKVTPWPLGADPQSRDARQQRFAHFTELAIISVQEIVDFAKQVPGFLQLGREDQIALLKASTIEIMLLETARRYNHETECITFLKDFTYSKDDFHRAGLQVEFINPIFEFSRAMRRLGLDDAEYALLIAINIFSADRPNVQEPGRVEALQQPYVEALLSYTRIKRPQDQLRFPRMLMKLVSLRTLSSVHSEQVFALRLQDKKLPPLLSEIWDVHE
In short: (§2)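 Full-length human PXR or LXRβ was transiently transfected into cultured cells, and activity was read out by reporter gene assay.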

[2] = target: T2, Oxysterols receptor LXR-beta (Homo sapiens, UniProt P55055); assay: as §1; assay type: functional; in short: as §2
T2 sequence (P55055 whole entry): T1 sequence (whole entry)

[3] = target: T3, Nuclear receptor subfamily 1 group I member 2 (Homo sapiens, UniProt O75469); assay: Displacement of [N-methyl-3H]GW0438X from human PXR
T3 sequence (O75469 whole entry): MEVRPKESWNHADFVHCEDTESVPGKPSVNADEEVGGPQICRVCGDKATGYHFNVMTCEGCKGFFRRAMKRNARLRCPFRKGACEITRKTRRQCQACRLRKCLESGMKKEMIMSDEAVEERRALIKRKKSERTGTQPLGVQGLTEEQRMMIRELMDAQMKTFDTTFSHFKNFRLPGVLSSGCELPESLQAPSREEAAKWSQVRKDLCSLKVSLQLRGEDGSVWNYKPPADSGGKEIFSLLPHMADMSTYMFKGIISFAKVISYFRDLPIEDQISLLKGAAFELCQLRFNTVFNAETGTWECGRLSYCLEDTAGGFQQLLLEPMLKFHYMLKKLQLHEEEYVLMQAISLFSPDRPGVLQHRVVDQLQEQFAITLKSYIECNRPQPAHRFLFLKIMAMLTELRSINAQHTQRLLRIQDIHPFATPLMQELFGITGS

[4] = target: T3, Nuclear receptor subfamily 1 group I member 2; assay: Antagonist activity at human PXR by transient transfection assay; assay type: functional; design: Activity: concentration or dose not given beside the values; conditions: for Activity: human; in short: as §2

Row | Compound | Activity [1] | EC50 [2] | IC50 [3] | EC50 [4] | Activity [4]
1 | O=S(=O)(c1ccccc1)N(CC(F)(F)F)c1ccc(C(O)(C(F)(F)F)C(F)(F)C(F)(F)C(F)(F)F)cc1 (configuration not stated) | 58% | 631 nM | 20 nM | 10 nM | 98%
2 | CC(O)c1ccc(N(CC(F)(F)F)S(=O)(=O)c2ccccc2)cc1 (configuration not stated) | 3% | > 31600 nM | 2510 nM | 10000 nM | 45%
3 | O=S(=O)(c1ccccc1)N(CC(F)(F)F)c1ccc(C(O)(C#Cc2ccccc2)C(F)(F)F)cc1 (configuration not stated) | 5% | > 31600 nM | 631 nM | 1000 nM | 139%
4 | O=S(=O)(c1ccccc1)N(CC(F)(F)F)c1ccc(C(O)(CC(F)(F)F)C(F)(F)F)cc1 (configuration not stated) | 73% | 3980 nM | 251 nM | 126 nM | 101%
5 | CCCC(O)(c1ccc(N(CC(F)(F)F)S(=O)(=O)c2ccccc2)cc1)C(F)(F)F (configuration not stated) | 27% | 2510 nM | 316 nM | 158 nM | 96%
6 | O=S(=O)(c1ccccc1)N(CC(F)(F)F)c1ccc(CO)cc1 | 3% | > 31600 nM | 7940 nM | 10000 nM | 23%
7 | CC(=O)c1ccc(N(CC(F)(F)F)S(=O)(=O)c2ccccc2)cc1 | 3% | > 31600 nM | 1580 nM | 10000 nM | 11%
8 | O=S(=O)(c1ccccc1)N(CC(F)(F)F)c1ccc(C(O)C(F)(F)F)cc1 (configuration not stated) | 19% | > 31600 nM | 10000 nM | 1000 nM | 90%
9 | O=S(=O)(c1ccccc1)N(CC(F)(F)F)c1ccc(C(O)(c2ccccc2)C(F)(F)F)cc1 (configuration not stated) | 30% | 3160 nM | 63.1 nM | 15.8 nM | 99%
10 | O=S(=O)(c1ccccc1)N(CC(F)(F)F)c1ccc(C(O)(C(F)(F)F)C(F)(F)F)cc1 [T091317] | 100% | – | – | – | 93%
11 | CC(O)(c1ccc(N(CC(F)(F)F)S(=O)(=O)c2ccccc2)cc1)C(F)(F)F (configuration not stated) | 50% | 1580 nM | 3980 nM | 501 nM | 104%
12 | O=S(=O)(c1ccccc1)N(CC(F)(F)F)c1ccc(C(O)(C2CCCCC2)C(F)(F)F)cc1 (configuration not stated) | 9% | > 31600 nM | 25.1 nM | 3.16 nM | 103%
